# Results taken from ChEMBL document CHEMBL4814057, “4-4-(Anilinomethyl)-3-[4-(trifluoromethyl)phenyl]-1H-pyrazol-1-ylbenzoic acid derivatives as potent anti-gram-positive bacterial agents” (Eur J Med Chem, 2021).
# Activity calls are given as the source filed them. No cut-off for these calls is given here.
# What was measured:
# Staphylococcus aureus [1] = assay: Inhibition of lipid synthesis in Staphylococcus aureus ATCC 29213 at 8 times MIC measured by liquid scintillation counter; format: functional
# In short: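 Early-exponential S. aureus ATCC 29213 in CAMHBII exposed to drug at 8x MIC in triplicate tubes. Lipids extracted with chloroform/water. Organic phase dried and counted by liquid scintillation.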
# Enterococcus faecium [2] = assay: Antimicrobial activity against vancomycin-resistant Enterococcus faecium clinical isolate 1088051 by CLSI-based broth microdilution assay; format: functional
# Enterococcus faecium [3] = assay: Antimicrobial activity against vancomycin-resistant Enterococcus faecium clinical isolate 1091563 by CLSI-based broth microdilution assay; format: functional
# Enterococcus faecium [4] = assay: Antimicrobial activity against vancomycin-resistant Enterococcus faecium clinical isolate 1091720 by CLSI-based broth microdilution assay; format: functional
# Enterococcus faecium [5] = assay: Antimicrobial activity against vancomycin-resistant Enterococcus faecium clinical isolate 1094112 by CLSI-based broth microdilution assay; format: functional
# Enterococcus faecium [6] = assay: Antimicrobial activity against vancomycin-resistant Enterococcus faecium clinical isolate 1100440 by CLSI-based broth microdilution assay; format: functional
# Enterococcus faecium [7] = assay: Antimicrobial activity against vancomycin-resistant Enterococcus faecium clinical isolate 1088168 by CLSI-based broth microdilution assay; format: functional
# Staphylococcus aureus [8] = assay: Antimicrobial activity against methicillin-sensitive Staphylococcus aureus ATCC 29213 by CLSI-based broth microdilution assay; format: functional
# Staphylococcus aureus [9] = assay: Antimicrobial activity against methicillin-sensitive Staphylococcus aureus clinical isolate 1088060 by CLSI-based broth microdilution assay; format: functional
# In short: (§1)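 Broth microdilution starting at 50 µg/ml with 2-fold serial dilutions; run in triplicate.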
# Staphylococcus aureus [10] = assay: Antimicrobial activity against methicillin-sensitive Staphylococcus aureus clinical isolate 1088105 by CLSI-based broth microdilution assay; format: functional
# Staphylococcus aureus [11] = assay: Antimicrobial activity against methicillin-sensitive Staphylococcus aureus clinical isolate 1088626 by CLSI-based broth microdilution assay; format: functional
# Staphylococcus aureus [12] = assay: Antimicrobial activity against methicillin-susceptible Staphylococcus aureus ATCC 25923 assessed as bacterial growth inhibitions by CLSI protocol based microdilution method; format: functional
# Staphylococcus aureus [13] = assay: Antimicrobial activity against antibiotic-resistant Staphylococcus aureus BM-2312 assessed as bacterial growth inhibitions by CLSI protocol based microdilution method; format: functional
# Staphylococcus aureus [14] = assay: Antimicrobial activity against methicillin-resistant Staphylococcus aureus ATCC 33591 assessed as bacterial growth inhibitions by CLSI protocol based microdilution method; format: functional
# Staphylococcus aureus [15] = assay: Antimicrobial activity against methicillin-resistant Staphylococcus aureus ATCC 700699 assessed as bacterial growth inhibitions by CLSI protocol based microdilution method; format: functional
# Staphylococcus aureus [16] = assay: Antimicrobial activity against methicillin-resistant Staphylococcus aureus ATCC 33592 assessed as bacterial growth inhibitions by CLSI protocol based microdilution method; format: functional
# [17] = system: Staphylococcus epidermidis; assay: Antimicrobial activity against methicillin-resistant Staphylococcus epidermidis ATCC 700296 assessed as bacterial growth inhibitions by CLSI protocol based microdilution method; format: functional
# Bacillus subtilis = assay: Antimicrobial activity against Bacillus subtilis ATCC 6623 assessed as bacterial growth inhibitions by CLSI protocol based microdilution method; format: functional; in short: as §1
# Enterococcus faecium [18] = assay: Antimicrobial activity against vancomycin-resistant Enterococcus faecium ATCC 700221 assessed as bacterial growth inhibitions by CLSI protocol based microdilution method; format: functional
# [19] = Selectivity index, ratio of IC50 for cytotoxicity against human HEK-293T cells to MIC of antimicrobial activity against methicillin-resistant Staphylococcus aureus ATCC 700699; format: toxicity, cell-based; settings: read-out: Selectivity Index
# In short: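 Ratio of HEK293 IC50 to MIC. HEK293 cells (4000/well, EMEM with 10% FBS, 37 °C, 5% CO2) treated 24 h with a concentration range in DMSO. Resazurin added for 4 h, fluorescence read at ex 560/em 590 nm. IC50 fitted.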
# Staphylococcus aureus [20] = assay: Antibiofilm activity against Staphylococcus aureus ATCC 25923 assessed as inhibition of biofilm formation at 2 times MIC after 24 hrs by crystal violet staining based assay relative to control; format: functional; set-up: scale not given: the % may be the effect or the level left
# In short: (§2)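 Overnight culture brought to 0.5 McFarland in PBS, diluted 1:100 in CAMHB with 1% glucose. Inhibition: cells plus compound (in DMSO) at 2x, 1x, 0.5xMIC, 24 h at 35 °C, triplicate. Destruction: 24 h biofilm grown without drug, washed, fresh medium with compound, further 24 h. Then washed, dried, 0.1% crystal violet, solubilized in 33% acetic acid, OD 620 nm. Controls are DMSO-only and broth-only wells.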
# Staphylococcus aureus [21] = assay: Antibiofilm activity against Staphylococcus aureus ATCC 25923 assessed as inhibition of biofilm formation at 0.5 times MIC after 24 hrs by crystal violet staining based assay relative to control; format: functional, organism-based; in short: as §2
# Staphylococcus aureus [22] = assay: Antibiofilm activity against Staphylococcus aureus ATCC 25923 assessed as destruction of biofilm formation at 2 times MIC after 24 hrs by crystal violet staining based assay relative to control; format: functional; in short: as §2
# Staphylococcus aureus [23] = assay: Antibiofilm activity against Staphylococcus aureus ATCC 25923 assessed as destruction of biofilm formation at 1 times MIC after 24 hrs by crystal violet staining based assay relative to control; format: functional; in short: as §2
# Staphylococcus aureus [24] = assay: Antibiofilm activity against Staphylococcus aureus ATCC 25923 assessed as destruction of biofilm formation at 0.5 times MIC after 24 hrs by crystal violet staining based assay relative to control; format: functional, organism-based; in short: as §2
# Enterococcus faecalis [25] = assay: Antibiofilm activity against Enterococcus faecalis ATCC 29212 assessed as inhibition of biofilm formation at 1 times MIC after 24 hrs by crystal violet staining based assay relative to control; format: functional; in short: as §2
# Enterococcus faecalis [26] = assay: Antibiofilm activity against Enterococcus faecalis ATCC 29212 assessed as inhibition of biofilm formation at 0.5 times MIC after 24 hrs by crystal violet staining based assay relative to control; format: functional; in short: as §2
# Staphylococcus aureus [27] = assay: Antibacterial activity against methicillin resistant Staphylococcus aureus ATCC 700699 persisters assessed as reduction in viability at 16 times MIC by colony counting method; format: functional, organism-based
# In short: (§3)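 Stationary-phase S. aureus from overnight CAMHB culture (35 °C, 200 rpm), washed thrice in PBS, diluted to ~5 × 10^8 CFU/ml. Incubated with antibiotic at 35 °C, 200 rpm. Aliquots taken at set times, washed, serially diluted in PBS, drop-plated (6 × 6) on TSA with 5% sheep blood. Colonies counted after 18–20 h at 35 °C. Triplicates.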
# Staphylococcus aureus [28] = assay: Antibacterial activity against methicillin resistant Staphylococcus aureus ATCC 700699 persisters assessed as reduction in viability at 8 times MIC measured within 4 hrs by colony counting method; format: functional; settings: time hrs <=4; in short: as §3
# Staphylococcus aureus [29] = assay: Antibacterial activity against methicillin resistant Staphylococcus aureus ATCC 700699 persisters assessed as reduction in viability at 4 times MIC measured within 4 hrs by colony counting method; format: functional; settings: time hrs <=4; in short: as §3
# Staphylococcus aureus [30] = assay: Antibacterial activity against methicillin resistant Staphylococcus aureus ATCC 700699 persisters assessed as reduction in viability at 2 times MIC measured within 4 hrs by colony counting method; format: functional; settings: time hrs <=4; in short: as §3
# Staphylococcus aureus [31] = assay: Bactericidal activity against Staphylococcus aureus ATCC 700699 assessed as reduction bacterial growth at 4X MIC measured after 6 hrs by time-kill kinetic assay; format: functional, organism-based
# In short: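 Log-phase culture diluted to ~5 × 10^6 CFU/ml in warm CAMHB, exposed at 4xMIC, 35 °C. 20 µl samples every 2 h, 10-fold dilutions to 10^-5, 6 × 6 drop plating. CFU/ml counted after 18–24 h at 35 °C; triplicate.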
# Staphylococcus aureus [32] = assay: Antibacterial activity against vancomycin-intermediate susceptible Staphylococcus aureus ATCC 25923 assessed as bacterial growth inhibition by measuring fold increase in MIC between 8 passages by broth dilution method; format: functional
# Staphylococcus aureus [33] = assay: Antibacterial activity against vancomycin-intermediate susceptible Staphylococcus aureus ATCC 25923 assessed as bacterial growth inhibition by measuring fold increase in MIC between 14 passages by broth dilution method; format: functional
# Enterococcus faecalis [34] = assay: Antibacterial activity against vancomycin-intermediate Enterococcus faecalis ATCC 29212 assessed as bacterial growth inhibition by measuring fold increase in MIC after14 passages by broth dilution method; format: functional, organism-based
# Enterococcus faecalis [35] = assay: Antimicrobial activity against vancomycin-susceptible Enterococcus faecalis ATCC 29212 assessed as bacterial growth inhibitions by CLSI protocol based microdilution method
structure (smiles),measurement,setting,value
C/C=C/C/C=C/CCC(=O)[C@H]1O[C@H]1C(N)=O [CERULENIN],inhibition (INH),Staphylococcus aureus [1],71.9%
C[C@@H](O)[C@H]1C(=O)N2C(C(=O)O)=C(S[C@@H]3CN[C@H](C(=O)N(C)C)C3)[C@H](C)[C@H]12 [MEROPENEM],MIC,Enterococcus faecium [2],2 µg/mL
same,MIC,Enterococcus faecium [3],2 µg/mL
same,MIC,Enterococcus faecium [4],8 µg/mL
same,MIC,Enterococcus faecium [5],8 µg/mL
same,MIC,Enterococcus faecium [6],4 µg/mL
same,MIC,Enterococcus faecium [7],4 µg/mL
same,MIC,Staphylococcus aureus [8],0.06 µg/mL
same,MIC,Staphylococcus aureus [9],0.06 µg/mL
same,MIC,Staphylococcus aureus [10],0.12 µg/mL
same,MIC,Staphylococcus aureus [11],0.06 µg/mL
O=C(O)c1ccc(-n2cc(CNc3cc(Cl)c(F)c(Cl)c3)c(-c3ccc(C(F)(F)F)cc3)n2)cc1,MIC,Staphylococcus aureus [12],0.78 µg/mL
same,MIC,Staphylococcus aureus [13],0.78 µg/mL
same,MIC,Staphylococcus aureus [14],0.78 µg/mL
same,MIC,Staphylococcus aureus [15],0.78 µg/mL
same,MIC,Staphylococcus aureus [16],0.78 µg/mL
same,MIC,[17],0.78 µg/mL
same,MIC,Bacillus subtilis,0.78 µg/mL
same,MIC,Enterococcus faecium [18],0.78 µg/mL
same,selectivity ratio,[19],33
same,Activity,Staphylococcus aureus [20],> 85%
same,Activity,Staphylococcus aureus [21],inactive
same,Activity,Staphylococcus aureus [22],70%
same,Activity,Staphylococcus aureus [23],55%
same,Activity,Staphylococcus aureus [24],inactive
same,Activity,Enterococcus faecalis [25],inactive
same,Activity,Enterococcus faecalis [26],inactive
same,Activity,Staphylococcus aureus [27],Active
same,Activity,Staphylococcus aureus [28],1 log10CFU/ml
same,Activity,Staphylococcus aureus [29],1 log10CFU/ml
same,Activity,Staphylococcus aureus [30],1 log10CFU/ml
same,Activity,Staphylococcus aureus [31],Active
same,fold change (FC),Staphylococcus aureus [32],2
same,fold change (FC),Staphylococcus aureus [33],2
same,Activity,Enterococcus faecalis [34],inactive
same,MIC,Enterococcus faecalis [35],1.56 µg/mL
